High-throughput results from PubChem BioAssay.
This is a sample that favours compounds with a hit; in the whole collection about 0.94% have one here.
GC-A act = GC-A (human) enzyme activation | HEK293 GC-A cells, cGMP TR-FRET, EC30 ANP; 0% at EC30 ANP, 100% saturating ANP | activation, % at 10 µM | actives 0.14% (n = 370,000) | AID 1671463; in the data active = activation above about 40%
Arr AP2 block = blocks beta-arrestin peptide binding to AP2 adaptin; inhibition, % at 10 µM; actives 0.31% (n = 340,000); FITC-arrestin peptide / GST-AP2 beads, flow cytometry; AP2 beta2 appendage carries R879A mutation; AID 504490;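 active = inhibition above a set limit, near 3 SD of compounds lacking own fluorescence, cut at about 54% in these data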
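system = GST-tagged AP2 beta2-adaptin appendage (R879A) on 4 µm glutathione beads | reagent = FITC-labelled arrestin peptide probe, 50 nM final | schedule = compound with beads 12 min RT, then probe 1 h RT | signal = HyperCyt-sampled flow cytometry, FL1 channel, ex 488/em 535 nm | read-out = percent response from loss of bead-bound FITC fluorescence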
GalR3 antagonist = blocks the human galanin receptor 3. O60755. HEK293 GalR3-CNG cAMP membrane potential fluorescence; galR3 body fused to GalR1 C-terminus. inhibition, % at 3 µM. actives 0.44% (n = 360,000);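 active = inhibition above the screen-wide average plus 3 SD, cut at about 13% in these data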;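 also: forskolin and galanin both at EC90 stimulate the cells; cAMP rise reported by CNG channel membrane potential dye signal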
NPR2 activator = GC-B (human) receptor activation. HEK293-GC-B cells, CNP EC30, cGMP TR-FRET; 0% at EC30 CNP, 100% saturating CNP. activation, % at 10 µM. P20594. actives 0.11% (n = 370,000);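 active = activation at 10 µM reaching about 35% in either raw or pattern-adjusted values, limit read from the data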
GalR3 antag conf = confirmation of human galanin receptor 3 antagonists. shares compounds with GalR3 antagonist. HEK293 GalR3 CNG cAMP biosensor, membrane potential fluorescence; galR3 fused to GalR1 carboxy tail; challenged with forskolin and galanin at EC90. inhibition, % at 3 µM. actives 59% (n = 1,600);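 active = inhibition above the primary screen's cutoff, the mean inhibition of all screened compounds plus 3 SD, cut at about 13% in these data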
HEK-CNG parental = acts as nonspecific agonist in parental HEK-CNG cells. activation, % at 3 µM. HEK293-CNG parental cells, cAMP membrane potential fluorescence; normalised: DMSO wells 0%, forskolin wells 100%. shares compounds with GalR3 antagonist. actives 10% (n = 1,600); in the data active = activation above about 1.3%
Numbers stand for hits; . = inactive; / = not tested or not shown.

SMILES	GC-A act	Arr AP2 block	GalR3 antagonist	NPR2 activator	GalR3 antag conf	HEK-CNG parental
CCOc1ccc(CCNC(=O)c2oc3c(c2C)-c2[nH]ncc2CC3)cc1OCC	.	.	/	.	/	/
Cc1noc(C)c1Cn1nc(C(=O)O)c2ccccc2c1=O	.	.	19.2	.	27.0	.
c1ccc(-n2cnnc2SCc2cn3ccsc3n2)cc1	.	.	.	.	/	/
CS(=O)(=O)c1cccc(C(=O)Nc2cccc(S(=O)(=O)N3CCCC3)c2)c1	.	.	.	.	/	/
COC(=O)[C@]12C[C@H](CC(=O)NCC3CCCCC3)C(=O)N(CCC3=CCCCC3)C1=C[C@H](COCc1ccccc1)O[C@@H]2C	.	/	.	.	/	/
CC(C)(C)OC(=O)NCCCCCc1cn([C@@H](CO)C(=O)NCCCCCCCCCCC(=O)N2CCN(C(=O)OC(C)(C)C)CC2)nn1	.	.	88	.	102	.
CCOc1ccc2[nH]c(=O)c(CN(Cc3ccco3)C(CC)c3nnnn3Cc3ccccc3)cc2c1 (centres undefined)	.	.	23.9	.	.	.
CSc1ccc(CN2CCN(C(=O)c3ccc([N+](=O)[O-])cc3)CC2)cc1	.	.	102	.	106	.
COC(=O)[C@]12C[C@H](CC(=O)N3CCCC3)C(=O)N(Cc3ccc4c(c3)OCO4)C1=C[C@H](C(C)(C)C)O[C@@H]2C	.	/	.	.	/	/
CCOc1ncccc1C(=O)OCC(=O)c1ccccc1Br	.	.	16	.	.	.
Cc1ccc(-n2c(SCC(=O)c3ccc4c(c3)OCO4)nc3ccccc3c2=O)cc1	.	/	/	.	/	/
COCCCn1c(-c2ccccc2Cl)n[nH]c1=S	.	.	/	.	.	.
O=Cc1cn(-c2ccccc2)nc1-c1cc2ccccc2oc1=O	.	.	.	.	/	/
Cc1ccc(-n2ncc3c(SCc4cccnc4)ncnc32)c(C)c1	.	.	60.3	.	97.5	.
Cc1cccc(C)c1OCCn1nc(C(=O)O)c2ccccc2c1=O	.	.	16.1	.	24.1	.
CCc1nc2ccc(C(=O)Nc3ccc(OC)c(OC)c3)cn2c1N(CC)CCOC	.	/	13	.	.	.
COc1ccccc1CNc1ncnc2sccc12	.	.	76.5	.	103.6	.
CCOC(=O)c1csc(NC(=O)C2CCCN(S(=O)(=O)c3ccc(Br)s3)C2)n1 (centres undefined)	.	/	/	.	/	/
CN(C)c1oc(COc2ccccc2F)nc1C#N	.	.	.	.	/	/
COc1ccccc1OCc1ccc(C(=O)OCC2CCCO2)o1 (centres undefined)	.	.	14.6	.	.	.
O=c1c2ccccc2nc(/C=C/c2cccc([N+](=O)[O-])c2)n1CCO	.	.	.	.	/	/
Cc1cccc(-n2nc(C)c3c2NC2=C(C(=O)CCC2)C3c2ccccn2)c1 (centres undefined)	.	.	.	.	/	/
C1=C(CCNc2ncnc3c2[nH]c2ccccc23)CCCC1	.	.	84.1	.	98.2	1.4
COc1ccc(CCNc2cc(N3CCN(C(=O)c4ccccc4F)CC3)ccc2[N+](=O)[O-])cc1OC	.	.	.	.	/	/
NCCOc1ccc(C23CC4CC(CC(C4)C2)C3)cc1	.	.	27	.	28	14
SMILES	GC-A act	Arr AP2 block	GalR3 antagonist	NPR2 activator	GalR3 antag conf	HEK-CNG parental
Cc1ccccc1-c1cc(C(=O)NCc2cccs2)nn1CC1CC(c2cccc([N+](=O)[O-])c2)=NO1 (centres undefined)	.	.	.	.	/	/
CC1CCN(C(=O)c2[nH]cnc2C(=O)NCc2ccccc2)CC1	.	.	/	.	.	.
Cc1cccc(C)c1NC(=O)COC(=O)c1c2c(nc3ccccc13)/C(=C\c1ccc3c(c1)OCO3)CCC2	.	.	/	.	.	.
CCOc1ccc(NC(=O)c2ccc(CNc3c(NC4CCCCC4)c(=O)c3=O)cc2)cc1	.	.	.	.	/	/
COc1ccc(CN(C)c2ccc(S(=O)(=O)N3CCN(C)CC3)cc2[N+](=O)[O-])cc1OC	.	.	103	.	127	.
COc1ccccc1NS(=O)(=O)c1cccc(C(=O)NC2CCN(Cc3ccccc3)CC2)c1	/	.	/	/	/	/
COc1cccc(-c2[nH]nc3c2C(c2ccoc2)C(C#N)=C(N)O3)c1 (centres undefined)	.	.	.	.	/	/
CCOC(=O)CC(N)c1ccc(OC)cc1 (centres undefined)	.	.	14	.	13	.
CC1(C)CC(=O)C2=C(C1)N=C1c3ccccc3C(=O)C1C2c1ccc(Cl)cc1 (centres undefined)	.	.	.	.	/	/
COc1cc(C2C3=C(CCCC3=O)Nc3ccc4ncccc4c32)ccc1O (centres undefined)	.	.	15.1	.	.	.
Cc1ccccc1C(=O)N1CCC[C@@H]1C(=O)N1CCC[C@H]1C(=O)NCc1ccccc1	.	/	.	.	/	/
COc1cccc(Cn2c(NCc3ccccn3)nc3c2c(=O)n(C)c(=O)n3C)c1	.	/	14	.	.	.
O=C(Cn1nnc(-c2ccc(F)cc2)n1)Nc1ccc2c(c1)OCCO2	.	.	.	.	/	/
C=CCN1C(=O)c2n[nH]c(C(C)C)c2C1c1ccc2c(c1)OCO2 (centres undefined)	.	/	.	.	/	/
CCOC(=O)C1CCN(C(=O)C2CCN(S(=O)(=O)c3ccc4c(c3)CC(C)N4C(C)=O)CC2)CC1 (centres undefined)	.	.	.	.	/	/
CCCOc1nc2ccccc2cc1/C=C/C(=O)O	.	.	14.2	.	.	.
Cc1ccccc1-c1cc(C(=O)Nc2sc(C(=O)OC(C)C)c(C)c2C#N)c2ccccc2n1	.	.	71	.	100	.
CCCn1c2ccccc2c2nnc(SCc3[nH]c(=O)[nH]c3C(=O)CCCCC(=O)OCC)nc21	.	.	16.8	.	.	.
COc1ccc(/C=N/NC(=O)c2c(C)n(C)c3ccc(OC)cc23)c(OC)c1	.	.	13.6	.	.	.
C[C@H](CO)N1C[C@H](C)[C@@H](CN(C)C(=O)Nc2ccc(C(C)(C)C)cc2)OCc2cn(nn2)CCCC1=O	.	/	.	.	/	/
[O-][n+]1c2cc(C(F)(F)F)ccc2c2n1CCN=C2c1ccc(Cl)cc1	.	.	/	.	.	.
O=C(Cc1ccc(Cl)cc1)Nc1ccc(NC(=O)c2ccccc2)cc1	.	.	.	.	/	/
CC(N)=Nc1ccc([N+](=O)[O-])cc1	.	.	.	.	/	/
Cc1ccccc1-c1cc(C(=O)O)nn1CC1CC(c2cccc([N+](=O)[O-])c2)=NO1 (centres undefined)	.	.	18	.	.	.
COC(=O)c1ccc(N2CCN(CC(=O)c3ccc(-c4ccccc4)cc3)CC2)c([N+](=O)[O-])c1	.	.	/	.	.	.
